Legend:
[1] = melting temperature; fluorescence melt of hairpins on a sequencing array, two-state fit, raised by 9.35 °C to match UV melts; conditions: sodium 0.088 M
Summary of the method: (§1)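 Hairpins were imaged by Cy3 fluorescence on a sequenced MiSeq flow cell with annealed Cy3 and quencher oligos, in 50 mM Na-HEPES pH 8.0, 25 mM NaCl, in 2.5 °C steps up to 60 °C. Bootstrapped two-state fits of normalised signals gave melting temperature and folding enthalpy. Four replicates were combined by inverse variance, and fitted temperatures were raised by 9.35 °C to match UV melts.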

[2] = folding enthalpy; higher = less favourable; fluorescence melt of hairpins on a sequencing array, two-state fit; conditions: sodium 0.088 M
Summary of the method: as §1

| Sequence | Tm [1] | folding enthalpy [2] |
| --- | --- | --- |
| CGTGCTCGGAAACGAACG (((..(((....)))))) | 21.2 °C | -5.98 kcal/mol |
| CGTGGTCGGAAACGAACG (((..(((....)))))) | 30.5 °C | -16.3 kcal/mol |
| CGTGTACGGAAACGTACG (((..(((....)))))) | 46 °C | -8.98 kcal/mol |
| CGTGTCCGGAAACGGACG (((..(((....)))))) | 48.1 °C | -7.66 kcal/mol |
| CGTGTCGGAAACGATACG (((.(((....))).))) | 53.2 °C | -39.1 kcal/mol |
| CGTGTGCGGAAACGCACG (((..(((....)))))) | 54.5 °C | -6.54 kcal/mol |
| CGTTACGGAAACGTCACG (((.(((....))).))) | 44.5 °C | -23.6 kcal/mol |
| CGTTCGGAAACGAACACG ((((((....)))..))) | 39.1 °C | -11.5 kcal/mol |
| CGTTCGGAAACGACTACG ((((((....)))..))) | 29 °C | -12.6 kcal/mol |
| CGTTCGGAAACGATACG ((((((....))).))) | 42.1 °C | -27.1 kcal/mol |
| CGTTCGGAAACGATTACG ((((((....)))..))) | 35.7 °C | -18.1 kcal/mol |
| CGTTGACGGAAACGTACG (((..(((....)))))) | 43.2 °C | -18.8 kcal/mol |
| CTAACTGAAAAGTTAG ((((((....)))))) | 45.9 °C | -23.3 kcal/mol |
| CTAGAGAAATCTAG (((((....))))) | 26.2 °C | -7.95 kcal/mol |
| CTCGGGAAACCGAG (((((....))))) | 56.1 °C | -23.9 kcal/mol |
| CTCTCGAAAGAGAG (((((....))))) | 53.3 °C | -21.5 kcal/mol |
| CTTAGGAAACTAAG (((((....))))) | 33.4 °C | -11.4 kcal/mol |
| CTTCAGAAATGAAG (((((....))))) | 36 °C | -11.5 kcal/mol |
| CTTCGGAAACGAAG (((((....))))) | 50.3 °C | -20.9 kcal/mol |
| CTTGGGAAACCAAG (((((....))))) | 45.9 °C | -22.4 kcal/mol |
| GAAAAAACGAAAGTTTTC (((..(((....)))))) | 30.9 °C | -13.4 kcal/mol |
| GAAAAACGAAAGTTTTC (((.(((....)))))) | 36.9 °C | -15.7 kcal/mol |
| GAAAACGAAAGTTCTTC ((((((....))).))) | 36.1 °C | -17.8 kcal/mol |

| Sequence | Tm [1] | folding enthalpy [2] |
| --- | --- | --- |
| GAAAACGAAAGTTCTTTC ((((((....)))..))) | 28.9 °C | -15.9 kcal/mol |
| GAAAAGCGAAAGCTCTTC (((.(((....))).))) | 36.5 °C | -15.4 kcal/mol |
| GAAAAGGAAACTTTTC ((((((....)))))) | 39.7 °C | -25.2 kcal/mol |
| GAAAAGGGAAACCTTTTC (((((((....))))))) | 50.6 °C | -38.8 kcal/mol |
| GAAACACCGAAAGGTTTC (((..(((....)))))) | 31.9 °C | -17.4 kcal/mol |
| GAAACACGAAAGTGTTC (((.(((....)))))) | 44 °C | -12.7 kcal/mol |
| GAAACAGGAAACTGTTTC (((((((....))))))) | 55.5 °C | -41.9 kcal/mol |
| GAAACCGAAAGGTGCTTC ((((((....)))..))) | 43.5 °C | -19.4 kcal/mol |
| GAAACCGAAAGGTGTTTC ((((((....)))..))) | 35.9 °C | -13.2 kcal/mol |
| GAAACCGAAAGGTTTTTC ((((((....)))..))) | 48.8 °C | -15.6 kcal/mol |
| GAAACCGGAAACGGTTCC (.(((((....))))).) | 41.4 °C | -13.4 kcal/mol |
| GAAAGACGAAAGTCGTTC (((.(((....))).))) | 46 °C | -15.1 kcal/mol |
| GAAAGCCGAAAGGCATTC (((.(((....))).))) | 45.9 °C | -15.2 kcal/mol |
| GAAAGCCGAAAGGCCTTC (((.(((....))).))) | 41.4 °C | -14.4 kcal/mol |
| GAAAGCCGAAAGGCTTC (((.(((....)))))) | 50.2 °C | -9.06 kcal/mol |
| GAAAGCGAAAGCTATTTC ((((((....)))..))) | 25.2 °C | -11.8 kcal/mol |
| GAAAGCGAAAGCTGCTTC ((((((....)))..))) | 42.9 °C | -19.4 kcal/mol |
| GAAAGCGAAAGCTTATTC ((((((....)))..))) | 32.7 °C | -10.9 kcal/mol |
| GAAAGCGAAAGCTTCTTC ((((((....)))..))) | 53.5 °C | -24.5 kcal/mol |
| GAAAGCGCGAAAGCGTTC (((..(((....)))))) | 28.3 °C | -7.58 kcal/mol |
| GAAAGCGGAAACGCCTTC (((.(((....))).))) | 34.1 °C | -18.4 kcal/mol |
| GAAAGGCGAAAGCCATTC (((.(((....))).))) | 41.4 °C | -16.5 kcal/mol |

From the array DNA melting data of Ke et al. (doi:10.1101/2024.01.08.574731)
